According to ChEMBL document CHEMBL4706516, “Development of dual inhibitors targeting pyruvate dehydrogenase kinases and human lactate dehydrogenase A: High-throughput virtual screening, synthesis and biological validation” (Eur J Med Chem, 2020):
Activity calls are given as the source filed them. The calls are words filed in the database; no cut-off is given here.

Experiments:
[1] = Inhibition of pig PDK assessed as catalytic activity measured after 30 mins by microplate reader based assay; set-up: species or system Sus scrofa
Procedure, shortened: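 Pig PDC preincubated 30 min at 37 °C in Mops pH 7.20 buffer with EDTA, KCl, MgCl2, acetyl-CoA, NADH, DTT and NaF. Kinase reaction started by adding ATP-containing buffer with or without compound; ATP-free wells serve as no-PDK controls. Reaction run 3 min at 37 °C, then stopped with ADP and pyruvate. Remaining PDC activity measured at 340 nm in Tris pH 7.8 with TPP, NAD+, pyruvate and CoA. IC50 is the mean of three independent experiments.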

A549 [2] = assay: Anticancer activity against human A549 assessed as cell growth inhibition measured after 72 hrs by MTT assay; assay type: functional, cell-based; details: A549, 72 h
Procedure, shortened: (§1)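 A549 cells grown in DMEM with 10% FBS and 1% penicillin/streptomycin, 5% CO2, humidified; exponential-phase cells used. Cells seeded at 2000/well, exposed to compound for 72 h, then MTT added and incubated 4 h before readout. Single-concentration screening at […]; EC50 values calculated from two independent experiments.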

[3] = molecular target: T1, L-lactate dehydrogenase A chain (Homo sapiens, UniProt P00338); assay: Inhibition of LDHA (unknown origin) in presence of NADH and sodium pyruvate measured after 10 mins by enzymatic assay
Procedure, shortened: (§2)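 LDHA at 5 nM final in buffer of 150 mM Tris-HCl pH 7.4 with EDTA and 0.01% Tween-20, compounds in 1% DMSO. Reaction started with substrate solution, final NADH 0.06 mM and sodium pyruvate 0.2 mM. After 10 min at room temperature, plates read at 340 nm. Screening done at a single concentration of 10.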

A549 [4] = assay: Antiproliferative activity against human A549 assessed as cell growth inhibition at 20 uM measured after 72 hrs by MTT assay; assay type: functional; procedure, shortened: as §1
[5] = molecular target: T1, L-lactate dehydrogenase A chain; assay: Inhibition of LDHA (unknown origin) in presence of NADH and sodium pyruvate at 10 uM by enzymatic assay relative to parent compound; procedure, shortened: as §2
Sus scrofa = species on record: Sus scrofa; assay: Inhibition of pig PDK assessed as catalytic activity at 10 uM by PDC assay
A549 [6] = assay: Metabolic modulatory effect in human A549 cells assessed as increase in oxygen consumption rate at 10 to 40 uM measured after 4 hrs by seahorse XF24 extracellular flux analyzer assay; assay type: functional, cell-based; details: dose 10-40 µM
A549 [7] = assay: Metabolic modulatory effect in human A549 cells assessed as decrease in lactate formation measured after 4 hrs by Flex analyzer; assay type: functional, cell-based; details: dose 10-40 µM
Procedure, shortened: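 A549 cells, 2 × 10^5 per well, plated overnight, then treated at […] for 4 h at 37 °C. Medium collected and centrifuged 10 min at 10000 rpm to remove debris. Lactate in the medium measured on a Nova Bioprofile Flex analyzer.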

Cc1occc(=O)c1OCCN1CCN(C(=O)c2ccc(C(F)(F)F)cc2)CC1
IC50 [1]: 5.1 µM
EC50 (A549 [2]): > 20 µM
IC50 [3]: 4.7 µM

Cc1occc(=O)c1OCC(=O)N1CCN(C(c2ccccc2)c2ccccc2)CC1
IC50 [1]: > 10 µM
IC50 [3]: 7.3 µM

Cc1occc(=O)c1OCCN1CCN(C(=O)C(Cl)Cl)CC1
IC50 [1]: > 10 µM
IC50 [3]: > 10 µM

COc1cc(OC)cc(N2CCN(C(=O)COc3c(C)occc3=O)CC2)c1
IC50 [1]: > 10 µM
IC50 [3]: > 10 µM

Cc1nc(N2CCN(C(=O)C(=O)NCCO)CC2)c(C#N)c2c1CCCC2
inhibition (A549 [4]): inactive
inhibition [5]: Active
inhibition (Sus scrofa): 50%

Cc1cccc(C(=O)N2CCN(CCOc3c(C)occc3=O)CC2)c1
IC50 [1]: > 10 µM
IC50 [3]: 7.7 µM

Cc1occc(=O)c1OCC(=O)N1CCN(c2ccccc2F)CC1
IC50 [1]: > 10 µM
IC50 [3]: > 10 µM

Cc1cc(C)cc(N2CCN(C(=O)COc3c(C)occc3=O)CC2)c1
IC50 [1]: 8.1 µM
IC50 [3]: > 10 µM

Cc1occc(=O)c1OCC(=O)N1CCN(c2cccc(F)c2)CC1
IC50 [1]: 1 µM
IC50 [3]: > 10 µM

Cc1occc(=O)c1OCC(=O)N1CCN(c2cccc(Cl)c2)CC1
inhibition at 20 µM (A549 [4]): 51%
inhibition (Sus scrofa): 50%
IC50 [1]: 9.1 µM
EC50 (A549 [2]): 18.5 µM
IC50 [3]: 5.9 µM

Cc1occc(=O)c1OCC(=O)N1CCN(c2ccc([N+](=O)[O-])cc2)CC1
IC50 [1]: 0.8 µM
IC50 [3]: 6.9 µM

CCOC(=O)C(=O)N1CCN(c2nc(-c3ccccc3)c3c(c2C#N)CC(C)(C)OC3)CC1
inhibition (A549 [4]): inactive
inhibition [5]: Active
inhibition (Sus scrofa): 50%

Cc1occc(=O)c1OCCN1CCN(C(=O)c2ccccc2)CC1
IC50 [1]: > 10 µM
IC50 [3]: 2.8 µM

CC1(C)Cc2c(C#N)c(N3CCN(C(=O)C(=O)NCCO)CC3)nc(-c3ccccc3)c2CO1
inhibition (A549 [4]): inactive
inhibition [5]: Active
inhibition (Sus scrofa): 50%

Cc1occc(=O)c1OCCN1CCN(C(=O)c2ccc(F)cc2)CC1
Activity (A549 [6]): Active
Activity (A549 [7]): Dose-dependent effect
IC50 [1]: 0.8 µM
EC50 (A549 [2]): 13.2 µM
IC50 [3]: 0.15 µM

Cc1occc(=O)c1OCC(=O)N1CCN(c2ccccc2)CC1
IC50 [1]: 1.8 µM
IC50 [3]: > 10 µM

CCOC(=O)C(=O)N1CCN(c2nc(C)c3c(c2C#N)CCCC3)CC1
inhibition (A549 [4]): inactive
inhibition [5]: Active
inhibition (Sus scrofa): 50%

Cc1occc(=O)c1OCC(=O)N1CCN(c2ccc(F)cc2)CC1
IC50 [1]: 1.4 µM
IC50 [3]: 3.7 µM

Cc1occc(=O)c1OCC(=O)N1CCN(c2ccccn2)CC1
IC50 [1]: > 10 µM
IC50 [3]: > 10 µM

O=C(CN1C(=O)c2ccccc2N2C(=O)c3ccccc3C12)NCCNc1ncccn1 (stereo unspecified)
inhibition at 20 µM (A549 [4]): 50%
inhibition [5]: Active
inhibition (Sus scrofa): 50%

Cc1occc(=O)c1OCCN1CCN(C(=O)c2ccc(Cl)cc2)CC1
IC50 [1]: 3.9 µM
EC50 (A549 [2]): > 20 µM
IC50 [3]: 2.7 µM

Cc1occc(=O)c1OCCN1CCN(C(=O)c2ccccc2F)CC1
IC50 [1]: 5.9 µM
EC50 (A549 [2]): > 20 µM
IC50 [3]: 3.4 µM

COc1cccc(N2CCN(C(=O)COc3c(C)occc3=O)CC2)c1
IC50 [1]: > 10 µM
IC50 [3]: 4.6 µM

Cc1ccccc1N1CCN(C(=O)COc2c(C)occc2=O)CC1
IC50 [1]: > 10 µM
IC50 [3]: > 10 µM

COc1cccc(N2CCN(C(=O)COc3coc(C)cc3=O)CC2)c1
inhibition (A549 [4]): inactive
inhibition [5]: Active
inhibition (Sus scrofa): 50%

Cc1occc(=O)c1OCC(=O)N1CCN(c2ccccc2[N+](=O)[O-])CC1
IC50 [1]: 6.3 µM
IC50 [3]: > 10 µM

CC(C)c1nc(N2CCN(C(=O)C(=O)NCCO)CC2)c(C#N)c2c1CCC2
inhibition (A549 [4]): inactive
inhibition [5]: Active
inhibition (Sus scrofa): 50%

Cc1occc(=O)c1OCCN1CCN(C(=O)c2ccco2)CC1
Activity (A549 [6]): Active
Activity (A549 [7]): Dose-dependent effect
IC50 [1]: 1.6 µM
EC50 (A549 [2]): 15.7 µM
IC50 [3]: 0.7 µM

COc1cccc(C(=O)N2CCN(CCOc3c(C)occc3=O)CC2)c1
IC50 [1]: > 10 µM
IC50 [3]: > 10 µM

CCOC(=O)C(=O)N1CCN(c2nc(C(C)C)c3c(c2C#N)CCC3)CC1
inhibition (A549 [4]): inactive
inhibition [5]: Active
inhibition (Sus scrofa): 50%

Cc1occc(=O)c1OCCN1CCN(C(=O)c2ccccc2[N+](=O)[O-])CC1
IC50 [1]: 3 µM
IC50 [3]: > 10 µM

Cc1occc(=O)c1OCC(=O)N1CCN(c2ncccn2)CC1
IC50 [1]: > 10 µM
IC50 [3]: > 10 µM

COc1ccc(N2CCN(C(=O)COc3c(C)occc3=O)CC2)cc1
IC50 [1]: > 10 µM
IC50 [3]: 0.56 µM
